Screens (PubChem)
ATG4B inh = inhibitors of human ATG4B cysteine protease; ATG4B cleavage of LC3-PLA2, NBD-HPC fluorescence, 1 h; inhibition, % at 8.33 µM; 0.51% of 340,000 active; in the data active = inhibition above about 40%
Target sequence (Q9Y4P1 whole entry, looked up): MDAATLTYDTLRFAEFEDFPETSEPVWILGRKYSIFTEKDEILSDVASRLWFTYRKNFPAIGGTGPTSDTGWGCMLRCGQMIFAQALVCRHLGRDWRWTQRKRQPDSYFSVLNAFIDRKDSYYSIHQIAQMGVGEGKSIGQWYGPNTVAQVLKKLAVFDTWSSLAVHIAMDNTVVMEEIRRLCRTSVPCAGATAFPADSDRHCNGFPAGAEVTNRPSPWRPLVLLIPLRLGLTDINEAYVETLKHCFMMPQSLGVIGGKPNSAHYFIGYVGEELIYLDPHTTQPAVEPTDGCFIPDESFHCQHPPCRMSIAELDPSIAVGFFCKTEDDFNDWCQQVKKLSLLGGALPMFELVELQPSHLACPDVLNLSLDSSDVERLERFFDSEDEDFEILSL
UCH37 inh = blocks the human deubiquitinase UCH37. AID 588478. purified proteasome/UCH37, Ub-AMC cleavage fluorescence. 0.33% of 330,000 active. inhibition, % (test concentration not listed);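 active = mean inhibition over replicate wells above about 20%, limit read from the data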;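 note: 0% = compound-free wells with enzyme and 100% = wells lacking proteasome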
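Reagent: Ub-AMC substrate; assay system: Proteasome-associated human UCH37 deubiquitinase; controls: no-proteasome and no-compound wells; read-out: % inhibition of Ub-AMC cleavage fluorescence; timing: 30 min preincubation with enzyme, 25 min cleavage at room temperature; signal: AMC fluorescence from Ub-AMC cleavage, excitation 355 nm, emission 460 nm; buffer or medium: Tris-HCl pH 7.4 plus ovalbumin, ATP-MgCl2, DTT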
NALP1 inh = NALP1 inhibition; S. cerevisiae NALP1/ASC/caspase-1 growth, X-gal OD620, 72 h; inhibition, % at 10 µM; 0.61% of 280,000 active; in the data active = inhibition mostly above about 24%, no sharp cut-off; inactive = mostly below about 32%
Calb FLC = C. albicans growth modulation with fluconazole; 0.57% of 300,000 active; AID 1979; C. albicans CaCi-2 (fluconazole-resistant clinical isolate) + fluconazole, Alamar Blue growth, 48 h; growth inhibition, % (concentration not given with the values);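 active = growth inhibition above about 58% in most replicates, limit read from the data, passing the limit was not always enough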;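 note: all wells also contain fluconazole at 8 µg/ml as a sub-toxic cotreatment; 0% = median of DMSO wells and 100% = median of geldanamycin control wells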
NALP3 yeast inh = NALP3 inhibition in yeast; inhibition, % at 10 µM; Yeast reconstituted NLRP3/ASC/caspase-1, beta-gal luminescence, 24 h; 0.39% of 330,000 active;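 active = inhibition of 50% or more; inactive = inhibition below 50%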;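 note: plate controls were induced DMSO wells for no effect and uninduced yeast grown without galactose for full effect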
ALR inh = human ALR oxidase inhibition via reduced H2O2; P55789; purified ALR, DTT oxidation, H2O2 HRP-luminol luminescence; inhibition, % (no concentration beside the values); 3.8% of 290,000 active;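 active = mean replicate inhibition above about 79%, with every replicate also reaching it, limit read from the data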
Target sequence (P55789 whole entry, looked up): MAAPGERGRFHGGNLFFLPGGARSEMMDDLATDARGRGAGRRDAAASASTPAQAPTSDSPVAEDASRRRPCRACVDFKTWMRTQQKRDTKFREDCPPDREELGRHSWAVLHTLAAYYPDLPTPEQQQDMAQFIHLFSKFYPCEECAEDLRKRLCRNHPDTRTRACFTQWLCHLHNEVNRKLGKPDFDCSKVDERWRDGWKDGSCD
Starred values were filed as active, the others as inactive. Hits are enriched below; roughly 4.8% of the tested compounds scored in any of these assays.

For COc1cc(-c2cc(-c3ccccc3)nc(SCC(=O)O)c2C#N)cc(OC)c1OC the results were ATG4B inh -5.6, UCH37 inh -8.0, NALP1 inh 2.1, Calb FLC 3.7, NALP3 yeast inh 15.2 and ALR inh 5.7.
Screening CN=c1scc(-c2cccs2)n1/N=C/c1ccccc1O returned ATG4B inh 23.6, Calb FLC 0.9, NALP3 yeast inh 32.0 and ALR inh 87.1*.
`COc1ccc(CNC(=O)CSc2nc3ccc(N)cc3s2)cc1` gave ATG4B inh -12.2, UCH37 inh 5.6, NALP1 inh 28.6, Calb FLC -81.2, NALP3 yeast inh 14.7 and ALR inh 98.3*.
For Cn1nc(C(C)(C)C)cc1C(=O)O the results were ATG4B inh -2.5, UCH37 inh 2.1, NALP1 inh 4.0, Calb FLC -1.4, NALP3 yeast inh 14.2 and ALR inh -5.7.
For Nc1ccc2nc(SCc3cccc(F)c3)sc2c1 the results were ATG4B inh 14.9, UCH37 inh 3.4, NALP1 inh 25.3, Calb FLC -4.8, NALP3 yeast inh 47.5 and ALR inh 98.9*.
Screening CC(=O)Nc1ccc(C(=O)OCC(=O)N2CC3(C)CC2CC(C)(C)C3)cc1 (configuration not stated) returned ATG4B inh 5.0, UCH37 inh 1.2, NALP3 yeast inh -8.7 and ALR inh 2.6.
Screening CCC(=O)N(C)CCc1cc2c(c(OC)c1C=NNC(=O)c1ccc(Br)cc1)OCO2 returned UCH37 inh 3.6.
`CCC(C)NC(=O)c1ccc2c(SCC(=O)O)c3c(nc2c1)CCCC3` (configuration not stated) gave ATG4B inh -5.5, UCH37 inh 3.1, NALP1 inh 22.6, Calb FLC -5.2, NALP3 yeast inh -9.2 and ALR inh 97.4*.
`Cc1ccc(-c2nc(CS(=O)CC(=O)NC(C)CCc3ccccc3)c(C)o2)cc1` (configuration not stated) gave ATG4B inh -5.3, UCH37 inh 0.8, NALP1 inh 8.3, Calb FLC -0.3, NALP3 yeast inh -2.7 and ALR inh 93.0*.
Cc1ccc(-n2c(CCC(=O)O)ccc2-c2cccs2)cc1 was read as ATG4B inh 23.2, UCH37 inh 0.7, NALP1 inh -7.4, Calb FLC inconclusive, NALP3 yeast inh -47.5 and ALR inh 94.2*.
`O=C(CN1CCSCC1)NN=Cc1cccc(Cl)c1` gave UCH37 inh 5.0.
`O=C(O)CSc1nnc(COc2ccccc2)n1-c1ccccc1` gave ATG4B inh 1.0, UCH37 inh 5.6, NALP1 inh 10.3, Calb FLC -7.0, NALP3 yeast inh 5.1 and ALR inh 0.5.
`Cc1cc(NC(=O)c2ccco2)sc1C` gave ATG4B inh -4.5, UCH37 inh 3.9, NALP3 yeast inh 39.5 and ALR inh 98.3*.
`CCO[C@@H]1OC(C(=O)NCc2ccccc2)=C[C@H](C2CCCCC2)[C@H]1CCCO` gave ATG4B inh 3.9, UCH37 inh 0.9, NALP1 inh 21.0*, Calb FLC 11.1, NALP3 yeast inh 11.9 and ALR inh -5.0.
`CC(=O)c1ccc(NC(=O)CSc2nc(=O)n(CCN3CCOCC3)c3c2CCC3)cc1` gave ATG4B inh -4.2, UCH37 inh 3.1, Calb FLC 12.7, NALP3 yeast inh 7.7 and ALR inh 98.1*.
For O=S(=O)(Nc1nc2ccccc2nc1NCC1CCCO1)c1cccc(Cl)c1 (configuration not stated) the results were ATG4B inh -1.4, UCH37 inh -26.4, NALP1 inh 20.2, Calb FLC 26.4, NALP3 yeast inh 1.9 and ALR inh 87.3*.
Screening Cc1[nH]ccc(=O)c1OCc1c(Cl)cccc1Cl returned ATG4B inh -7.6, UCH37 inh 1.9, NALP1 inh 32.3, Calb FLC -4.7, NALP3 yeast inh 23.9 and ALR inh -0.9.
`O=C(O)CSCC(=O)Nc1cc(C(F)(F)F)ccc1Cl` gave ATG4B inh -10.6, UCH37 inh -1.2, NALP1 inh 27.6, Calb FLC 7.2, NALP3 yeast inh 3.0 and ALR inh -16.3.
CCc1nnc(NS(=O)(=O)c2ccc(NC(=O)c3cc(Cl)ccc3[N+](=O)[O-])cc2)s1 was read as ATG4B inh -0.7, UCH37 inh 2.0, NALP1 inh -0.7, Calb FLC 11.7, NALP3 yeast inh 12.5 and ALR inh 34.3.
CCOC(=O)c1ccoc1CSCc1ccc(C(=O)OC)o1 was read as ATG4B inh -1.1, UCH37 inh 2.5, NALP1 inh 18.7, Calb FLC 2.1, NALP3 yeast inh 23.4 and ALR inh 98.9*.
For Cc1cnc(=O)[nH]c1SCc1ccc([N+](=O)[O-])cc1 the results were ATG4B inh -6.5, UCH37 inh 1.6, NALP1 inh 28.3, Calb FLC 3.1, NALP3 yeast inh 5.5 and ALR inh 99.2*.
CC(C)c1ccc(N2C(=O)CC(Sc3ncn[nH]3)C2=O)cc1 (configuration not stated) was read as ATG4B inh -0.9, UCH37 inh 2.6, NALP1 inh 101.3*, Calb FLC -0.9, NALP3 yeast inh 14.6 and ALR inh 5.9.
Screening O=c1c2ccccc2nc(-c2ccc(Cl)cc2Cl)n1O returned ATG4B inh -7.0, UCH37 inh 3.9, NALP1 inh -5.9, Calb FLC 83.8*, NALP3 yeast inh 34.0 and ALR inh 1.7.
CC(C)(C)c1cc(C(=O)NN=Cc2ccc([N+](=O)[O-])s2)n[nH]1 was read as UCH37 inh 1.9.
`S=c1[nH]nc(-c2ccc(Cl)cc2)n1/N=C/C=C/c1ccco1` gave ATG4B inh -2.8, NALP1 inh -2.6, Calb FLC 46.5, NALP3 yeast inh 1.4 and ALR inh 98.7*.
`Cc1noc(C)c1CSCC(=O)NC1=NCCS1` gave ATG4B inh -6.2, UCH37 inh 0.5, NALP1 inh -0.9, Calb FLC 9.9, NALP3 yeast inh 5.5 and ALR inh 97.2*.
Screening O=[N+]([O-])c1ccc2nc(-c3cccnc3)[nH]c2c1 returned ATG4B inh -5.7, UCH37 inh 7.3, NALP1 inh 13.1, Calb FLC 12.6, NALP3 yeast inh 4.0 and ALR inh -2.4.
Screening CCN(CC)c1ccc(C=NOCC(=O)Nc2cccc(C)c2)cc1 returned UCH37 inh -5.3.
